EP2 modulator: modulates human prostaglandin E2 receptor EP2 signaling. EP2-expressing cells, cAMP HTRF FRET, PGE2 co-stimulation. induction, % at 25 µM. 0.83% of 260,000 active. AID 940;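 active = compounds whose cAMP rise, as percent of the full-agonist control response, exceeds 60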;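 note: rat C6 glioma line stably carrying human EP2 under a CMV promoter; the protocol text gives 20 µM as final concentration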
Thrombin inh: inhibitors of human thrombin. inhibition, % at 5 µM. 0.26% of 220,000 active. alpha-thrombin, Boc-VPR-AMC fluorogenic substrate cleavage;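 active = inhibition at or above 40%; inactive = inhibition below 40%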
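Material: human alpha-thrombin enzyme / Medium: pH 7.5 Tris (50 mM) with NaCl 150 mM, Tween 20 0.05% / Compound: single-point dosing at 5 µM, 0.2% DMSO / Incubation: enzyme reaction carried out at room temperature / Detection: AMC fluorescence, 355/460 nm / Read-out basis: percent inhibition scaled between no-compound controls and no-enzyme blanks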
PGE2 EP2 inh: blocks the human prostaglandin E2 receptor EP2; inhibition, % at 25 µM; 0.52% of 260,000 active; C6 glioma cells expressing human EP2, cAMP TR-FRET; cells stimulated with saturating PGE2;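 active = percent inhibition above 40 after rounding to a whole number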;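 note: rat C6 glioma host cells with rolipram phosphodiesterase inhibitor present; the protocol text gives 20 µM as final concentration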
FXIIa inh: blocks human coagulation factor XIIa protease activity; P00748; purified FXIIa, Boc-QGR-AMC fluorogenic substrate, 2 h; inhibition, % at 5 µM; 0.3% of 220,000 active; in the data active = inhibition above about 40%
FXIa inh 1536: inhibitors of human coagulation factor XIa; purified FXIa, Boc-Glu-Ala-Arg-AMC fluorogenic substrate; AID 798; inhibition, % at 5 µM; P03951; 0.14% of 220,000 active;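 active = inhibition of at least 40%; inactive = inhibition below 40%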;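 note: fluorescence of freed AMC excited at 355 nm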
hK5 inh: kallikrein 5 (human) inhibition; Q9Y337; recombinant hK5, fluorogenic AMC substrate cleavage; inhibition, % at 5 µM; 0.59% of 210,000 active;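 active = inhibition of 40% or more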
Hits are given with their value; – = inactive; · = no result shown. Shown are actives, neighbours in structure and some others; about 2.1% of the full set was active somewhere.

SMILES | EP2 modulator | Thrombin inh | PGE2 EP2 inh | FXIIa inh | FXIa inh 1536 | hK5 inh
N#CC(c1ccc(F)cc1)c1ccc(C(=O)c2ccccc2)cc1 (stereo not given) | – | – | – | – | – | –
Cc1ccc(OCC(=O)Nc2nnn(C)n2)c(C)c1 | – | – | – | 43.1 | – | –
Cc1cc(C)c(NC(=O)C(C)Sc2nnc(-c3ccco3)n2-c2ccccc2)c(C)c1 (stereo not given) | – | – | – | – | – | –
CCOc1cccc(NC(=O)CSc2nnc(C)s2)c1 | – | · | – | · | · | ·
CCOc1nc(CC(C)C)c2c(c1C#N)CC(C)(C)OC2 | 62 | – | – | – | – | –
c1ccc(CN2CCC3(CC2)SSC2(CCN(Cc4ccccc4)CC2)SS3)cc1 | – | · | 45 | · | · | ·
O=C(O)c1ccccc1-c1ccccc1C(=O)Nc1ccc2c(c1)Cc1cc(F)ccc1-2 | – | · | 43 | · | · | ·
Cc1cc(C)c(C#N)c(SCc2ccc([N+](=O)[O-])cc2)n1 | – | – | – | 41 | – | –
CCCC(=O)Nc1ncnc2c1ncn2[C@@H]1O[C@@H]2COP(=O)(O)O[C@H]2[C@H]1OC(=O)CCC | 109 | – | – | – | – | –
COc1ccccc1-c1cc(C(=O)NCc2cccs2)no1 | – | – | – | – | – | –
Cc1ccc(NC(=O)CSc2nnc(-c3ccoc3C)n2C)cc1C | – | · | – | · | · | ·
CCOC(=O)c1c(NC(C)=O)sc2c1CC(C)CC2 (stereo not given) | 79.8 | · | – | · | · | ·
O=C(CSc1nc2[nH]ncc2c(=O)[nH]1)N1CCCCC1 | – | 47.0 | – | – | – | –
Cc1ccc(C(=O)Oc2ccc(C(=O)COC(=O)C3CC(=O)N(Cc4ccco4)C3)cc2)cc1 (stereo not given) | – | – | – | – | – | –
CC(=O)C1=C(O)C(=O)NC1c1ccc(C(C)(C)C)cc1 (stereo not given) | – | · | – | · | · | ·
O=C(NC1CCCCC1)C(c1ccccc1)N(Cc1cccs1)C(=O)c1cnccn1 (stereo not given) | – | · | – | · | · | ·
Cn1c(=O)c2c(nc(N3CCCCC3)n2CCSc2nc3ccccc3s2)n(C)c1=O | – | – | – | – | – | –
O=C(COC(=O)CCN1C(=O)c2cccc([N+](=O)[O-])c2C1=O)NCc1ccccc1 | – | – | – | – | – | 42
COc1cc(/C=C2\C(=O)NC(=S)N(c3ccc(Br)cc3C)C2=O)ccc1O | – | · | 74 | · | · | ·
Fc1cccc(Oc2nc3ccccc3n3cccc23)c1 | 61.5 | – | – | – | – | –
CCCNC(=O)N1CCN(c2ncccn2)CC1 | – | – | – | – | – | 60.8
COc1cccc(CN(C(=O)c2cc3ccccc3oc2=O)C2CCCC2)c1OC | – | · | – | · | · | ·
CC(=O)CSc1nnc2c3ccccc3nc(C(C)(C)C)n12 | 60.8 | – | – | – | – | –
C[N+](C)(C)CCN(Cc1cccs1)c1ccccn1 | – | · | 55 | · | · | ·
COc1ccccc1CN(Cc1cnc(N(C)C)nc1)C1CC(C)(C)NC(C)(C)C1 | – | · | – | · | · | ·
SMILES | EP2 modulator | Thrombin inh | PGE2 EP2 inh | FXIIa inh | FXIa inh 1536 | hK5 inh
Fc1ccc(Oc2cnc3ccccc3n2)cc1 | – | 95 | – | – | – | –
CCOc1cccc(NC(=O)CN2C(=O)C3CCCN3C(=O)c3ccccc32)c1 (stereo not given) | – | · | – | · | · | ·
Cn1cccc1-c1nc2ccc(NC(=O)c3cccs3)cc2[nH]1 | – | – | 48 | – | – | –
Cc1cccc(-n2c(CCCN3C(=O)c4ccccc4C3=O)nc3ccccc3c2=O)n1 | – | – | · | – | – | 151.8
Cc1ccc(S(=O)(=O)N(CC(=O)Nc2ccccc2-c2ccccc2)c2ccc(C)cc2C)cc1 | – | – | – | – | – | –
Cc1ccc(C2=NN(S(=O)(=O)c3ccccc3)C(c3ccccc3O)C2)cc1 (stereo not given) | – | – | – | 103 | – | –
O=c1[nH]c2cc3c(cc2cc1CN(CCCO)C(=S)NC1CCCCC1)OCO3 | – | · | – | · | · | ·
C=CCn1c(SCc2ccccc2)nnc1-c1cccnc1 | – | – | – | – | – | –
CCOc1ccc(N2CC(C(=O)Nc3ccccc3Cl)CC2=O)cc1 (stereo not given) | – | · | – | · | · | ·
CN(C)CCSc1nc(-c2ccccc2)nc2c1COC(C)(C)C2 | – | – | – | – | – | –
O=C(c1ccco1)N1CCN(Cc2nnnn2Cc2ccco2)CC1 | – | · | – | · | · | ·
COc1cc(/C=C/c2nc3ccc([N+](=O)[O-])cc3s2)ccc1OCC(=O)O | 85 | – | – | – | – | –
